Measured values from ChEMBL document CHEMBL3085721, “Nonhydrolyzable ATP analogues as selective inhibitors of human NPP1: a combined computational/experimental study” (J Med Chem, 2013).

Biological target: T1, Ectonucleotide pyrophosphatase/phosphodiesterase family member 3 (Homo sapiens) (UniProt O14638)
T1 sequence (whole entry): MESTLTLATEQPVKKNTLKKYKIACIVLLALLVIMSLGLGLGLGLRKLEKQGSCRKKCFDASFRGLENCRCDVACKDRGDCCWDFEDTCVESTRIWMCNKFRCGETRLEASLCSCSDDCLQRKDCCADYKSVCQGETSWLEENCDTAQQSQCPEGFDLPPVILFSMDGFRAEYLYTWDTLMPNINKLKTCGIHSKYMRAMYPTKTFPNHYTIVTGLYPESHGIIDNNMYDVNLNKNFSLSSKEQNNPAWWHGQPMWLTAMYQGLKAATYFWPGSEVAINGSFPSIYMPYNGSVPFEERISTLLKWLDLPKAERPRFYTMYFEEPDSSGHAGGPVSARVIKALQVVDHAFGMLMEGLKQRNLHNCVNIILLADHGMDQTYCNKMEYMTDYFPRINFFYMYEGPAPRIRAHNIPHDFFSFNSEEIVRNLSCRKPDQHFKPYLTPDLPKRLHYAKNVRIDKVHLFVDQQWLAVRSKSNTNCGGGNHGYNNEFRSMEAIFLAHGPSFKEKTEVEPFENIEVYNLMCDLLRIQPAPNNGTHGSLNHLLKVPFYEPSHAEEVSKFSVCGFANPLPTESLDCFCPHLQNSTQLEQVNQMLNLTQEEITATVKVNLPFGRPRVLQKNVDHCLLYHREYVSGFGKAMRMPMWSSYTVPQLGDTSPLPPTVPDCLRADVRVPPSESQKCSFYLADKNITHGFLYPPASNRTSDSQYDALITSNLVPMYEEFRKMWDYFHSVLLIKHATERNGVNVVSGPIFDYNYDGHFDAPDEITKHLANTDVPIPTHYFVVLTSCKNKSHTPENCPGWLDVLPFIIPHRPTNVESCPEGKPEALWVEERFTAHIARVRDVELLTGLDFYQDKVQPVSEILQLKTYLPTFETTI
Assay: Inhibition of human NPP3 expressed in COS7 cells assessed as production of p-nitrophenol using pnp-TMP as the substrate preincubated at 100 uM for 3 mins before substrate addition measured after 15 mins […]
Assay type: cell-based
Conditions: COS-7
How it was run: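 Crude extracts of COS-7 cells transiently transfected with human NPP1 or NPP3, preincubated 3 min at 37 °C in 1 mM CaCl2, 140 mM NaCl, 5 mM KCl, 50 mM Tris pH 8.5 with analogue at 100 μM. Reaction started with 100 μM pnp-TMP; p-nitrophenol at 410 nm after 15 min. Activity without analogue set as 100%. Mean ± SD of 3−6 experiments in triplicate.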

Row | Compound | inhibition [%]
1 | B[P@@](=O)(OC[C@H]1O[C@@H](n2cnc3c(N)nc(SC)nc32)[C@H](O)[C@@H]1O)OP(=O)(O)C(F)(F)P(=O)(O)O | 50
2 | CSc1nc(N)c2ncn([C@@H]3O[C@H](COP(=O)(O)C(F)(F)P(=O)(O)O)[C@@H](O)[C@H]3O)c2n1 | 50

Biological target: T1, Ectonucleotide pyrophosphatase/phosphodiesterase family member 3 (Homo sapiens)
Assay: Inhibition of NPP3 in human HTB-85 cells assessed as production of p-nitrophenol using pnp-TMP at 100 uM measured after 20 mins by spectrophotometry
Assay type: cell-based
Conditions: not given
How it was run: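 Intact osteocarcinoma HTB85 (SaOS-2) cells in 24-well plates, 0.5 mL incubation mixture, analogue and pnp-TMP each at 100 μM. After 20 min an aliquot was read for p-nitrophenol at 410 nm. Substrate alone set as 100%. Mean ± SD of three experiments in triplicate.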

Row | Compound | inhibition [%]
3 | B[P@](=O)(OC[C@H]1O[C@@H](n2cnc3c(N)ncnc32)[C@H](O)[C@@H]1O)OP(=O)(O)CP(=O)(O)O | 41
4 | CSc1nc(N)c2ncn([C@@H]3O[C@H](COP(=O)(O)C(F)(F)P(=O)(O)O)[C@@H](O)[C@H]3O)c2n1 | 41
5 | B[P@@](=O)(OC[C@H]1O[C@@H](n2cnc3c(N)ncnc32)[C@H](O)[C@@H]1O)OP(=O)(O)CP(=O)(O)O | 90
6 | B[P@](=O)(OC[C@H]1O[C@@H](n2cnc3c(N)nc(SC)nc32)[C@H](O)[C@@H]1O)OP(=O)(O)CP(=O)(O)O | 90
